target: Mitogen-activated protein kinase 10 (Homo sapiens, UniProt P53779); assay: Inhibition of JNK3 by HTRF assay
Procedure, shortened: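 JNK3 phosphorylation of biotinylated-ATF2, final 0.3 nM JNK3, 0.4 nM substrate, 1 μM ATP. The phospho-Thr71-ATF-2 product is detected with a Europium-cryptate-labeled anti-phospho-Thr71-ATF-2 antibody. IC50 values are means of three experiments.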

Mitogen-activated protein kinase 10, sequence (P53779 whole entry): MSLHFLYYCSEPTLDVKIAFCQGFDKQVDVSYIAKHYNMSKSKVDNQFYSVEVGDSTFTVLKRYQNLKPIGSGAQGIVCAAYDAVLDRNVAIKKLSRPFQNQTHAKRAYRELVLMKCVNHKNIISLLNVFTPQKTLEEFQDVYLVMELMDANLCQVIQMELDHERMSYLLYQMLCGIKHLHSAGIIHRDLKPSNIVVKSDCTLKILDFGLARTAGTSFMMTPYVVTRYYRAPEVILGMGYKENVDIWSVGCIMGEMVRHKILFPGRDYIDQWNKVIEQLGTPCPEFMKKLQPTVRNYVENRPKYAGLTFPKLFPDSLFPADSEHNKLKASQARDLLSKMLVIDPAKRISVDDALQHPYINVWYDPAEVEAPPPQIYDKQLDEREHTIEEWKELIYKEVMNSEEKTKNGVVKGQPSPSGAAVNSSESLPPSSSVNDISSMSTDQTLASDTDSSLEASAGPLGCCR

SMILES	IC50 [nM]
c1ccc(-c2cnc3ccc4ccncc4c3c2)cc1	1000
c1cc2ccc3ncc(-c4ccc(N5CCOCC5)cc4)cc3c2cn1	1300
Nc1ccc(-c2cnc3ccc4ccncc4c3c2)cc1	510
CS(=O)(=O)Nc1ccc(-c2cnc3cccc(Nc4ccc(Cl)cn4)c3c2)cc1	120
CC(=O)N(C(C)=O)c1ccc(-c2cnc3ccc4ccncc4c3c2)cc1	1600
CS(=O)(=O)Nc1ccc(-c2cnc3cccc(Nc4ncccn4)c3c2)cc1	480
CS(=O)(=O)Nc1ccc(-c2cnc3ccc4ccncc4c3c2)cc1	930
CS(=O)(=O)Nc1ccc(-c2cnc3cccc(Nc4ncccc4Cl)c3c2)cc1	15000
CC(=O)Nc1ccc(-c2cnc3ccc4ccncc4c3c2)cc1	530
c1ccc(-c2ccc(-c3cnc4ccc5ccncc5c4c3)cc2)cc1	> 20000
CS(=O)(=O)N(c1ccc(-c2cnc3ccc4ccncc4c3c2)cc1)S(C)(=O)=O	210
c1cc2ccc3ncc(-c4ccc(-c5ccn[nH]5)cc4)cc3c2cn1	3600

— ChEMBL document CHEMBL1140546, “3,5-Disubstituted quinolines as novel c-Jun N-terminal kinase inhibitors” (Bioorg Med Chem Lett, 2007)
